ChEMBL document CHEMBL4699451, “Discovery of BIIB068: A Selective, Potent, Reversible Bruton's Tyrosine Kinase Inhibitor as an Orally Efficacious Agent for Autoimmune Diseases” (J Med Chem, 2020)
pIC50, pKi: −log10 of the molar value.

Legend:
[1] = In vivo inhibition of BTK-dependent B cell activation in TI-2 antigen/ NP-Ficoll-induced DBA1 mouse immunized model assessed as reduction in anti-NP IgM antibody titer administered orally twice daily for 10 days measured post last dose by ELISA; type: functional, organism-based; settings: DBA1, po, 240 h, dose mg/kg 1-50, time 10 day
[2] = Lipophilicity, log D of compound by UV-HPLC method; type: physicochemical
[3] = Kinetic solubility of compound at pH 6.8 by shake flask method; type: physicochemical; settings: buffer, read-out: Kinetic_solubility
[4] = Protein binding in human plasma assessed as unbound fraction at 2 uM by rapid equilibrium dialysis method; type: ADME, cell-free
Outline: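 Unbound fraction in human plasma determined by rapid equilibrium dialysis at 2 µM compound.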

[5] = Half life in rat at 1 mg/kg, iv; type: ADME, organism-based; settings: in vivo
[6] = Volume of distribution at steady state in rat at 1 mg/kg, iv; type: ADME, organism-based; settings: in vivo, read-out: Vdss
Outline: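 Intravenous dosing at 1 mg/kg in male SD rats, measured in triplicate; vehicle 40% NMP solution. Clearance expressed as %Qh.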

[7] = AUC in dog at 5 mg/kg, po; type: ADME, organism-based, Canis lupus familiaris; design: dose 5 mg/kg; settings: in vivo
[8] = Cmax in dog at 5 mg/kg, po; type: ADME, organism-based, Canis lupus familiaris; design: route oral, dose 5 mg/kg; settings: in vivo
[9] = Oral bioavailability in dog at 5 mg/kg; type: ADME, organism-based, Canis lupus familiaris; settings: in vivo
[10] = Half life in dog at 1 mg/kg, iv; type: ADME, organism-based, Canis lupus familiaris; settings: in vivo
[11] = Volume of distribution at steady state in dog at 1 mg/kg, iv; type: ADME, organism-based, Canis lupus familiaris; settings: in vivo, read-out: Vdss
Outline: (§1)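 Intravenous dosing at 1 mg/kg; vehicle 70:30 PEG-400:H2O solution.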

[12] = Clearance in cynomolgus monkey at 1 mg/kg, iv; type: ADME, organism-based, Macaca fascicularis; settings: in vivo
[13] = Half life in cynomolgus monkey at 1 mg/kg, iv; type: ADME, organism-based, Macaca fascicularis; settings: in vivo
[14] = Volume of distribution at steady state in cynomolgus monkey at 1 mg/kg, iv; type: ADME, organism-based, Macaca fascicularis; settings: in vivo, read-out: Vdss; outline: as §1
[15] = Clearance in cynomolgus monkey at 1 mg/kg, iv relative to hepatic blood flow; type: ADME, organism-based, Macaca fascicularis; settings: in vivo
Cytochrome P450 1A2 = biological target: T1, Cytochrome P450 1A2 (Homo sapiens, UniProt P05177); experiment: Inhibition of CYP1A2 in human liver microsomes using phenacetin as substrate measured after 15 mins in presence of NADPH by LC-MS/MS analysis; type: ADME
T1 sequence (P05177 whole entry): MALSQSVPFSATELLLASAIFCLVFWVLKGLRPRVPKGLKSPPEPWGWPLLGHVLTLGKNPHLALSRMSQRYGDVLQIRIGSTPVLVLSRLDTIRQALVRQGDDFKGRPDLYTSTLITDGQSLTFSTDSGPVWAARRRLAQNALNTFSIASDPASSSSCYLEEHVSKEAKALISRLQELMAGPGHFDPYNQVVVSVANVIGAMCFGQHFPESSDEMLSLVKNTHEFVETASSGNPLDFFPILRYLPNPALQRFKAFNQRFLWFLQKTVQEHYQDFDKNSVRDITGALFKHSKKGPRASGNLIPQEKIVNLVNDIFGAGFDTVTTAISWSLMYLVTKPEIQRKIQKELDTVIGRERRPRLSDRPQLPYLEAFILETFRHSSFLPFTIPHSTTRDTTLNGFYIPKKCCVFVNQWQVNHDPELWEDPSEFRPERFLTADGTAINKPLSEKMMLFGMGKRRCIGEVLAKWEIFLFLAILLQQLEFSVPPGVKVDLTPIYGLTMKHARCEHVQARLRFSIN

Cytochrome P450 2C19 = Cytochrome P450 2C19 (Homo sapiens, UniProt P33261); experiment: Inhibition of CYP2C19 in human liver microsomes using S-mephenytoin as substrate measured after 30 mins in presence of NADPH by LC-MS/MS analysis; type: ADME
Cytochrome P450 3A4 [16] = biological target: T2, Cytochrome P450 3A4 (Homo sapiens, UniProt P08684); experiment: Inhibition of CYP3A4 in human liver microsomes using testosterone as substrate measured after 15 mins in presence of NADPH by LC-MS/MS analysis; type: ADME
Cytochrome P450 3A4 [17] = biological target: T2, Cytochrome P450 3A4; experiment: Inhibition of CYP3A4 in human liver microsomes using midazolam as substrate measured after 15 mins in presence of NADPH by LC-MS/MS analysis; type: ADME
Cytochrome P450 3A4 [18] = biological target: T2, Cytochrome P450 3A4; experiment: Time-dependent inhibition of CYP3A4 in human liver microsomes using testosterone in presence of NADPH by LC-MS/MS analysis; type: ADME
[19] = Protein binding in cynomolgus monkey plasma assessed as unbound fraction; type: ADME, cell-free, Macaca fascicularis
[20] = Protein binding in dog plasma assessed as unbound fraction; type: ADME, cell-free, Canis lupus familiaris
Cytochrome P450 3A4 [21] = biological target: T2, Cytochrome P450 3A4; experiment: Induction of CYP3A4 in human hepatocytes up to 50 uM; type: ADME, cell-based, Hepatocyte
Outline: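 Sandwich-cultured human hepatocytes exposed at concentrations up to 50 μM; induction of CYP1A2, 2B6 and 3A4 assessed.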

[22] = Stability in mouse plasma assessed as parent compound remaining after 6 hrs; type: ADME, cell-free; settings: read-out: Stabilty
Outline: (§2)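 Compound incubated in plasma for 6 hours, then percentage of parent compound remaining determined.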

[23] = Stability in Beagle dog plasma assessed as parent compound remaining after 6 hrs; type: ADME, cell-free, Canis lupus familiaris; settings: read-out: Stabilty; outline: as §2
[24] = Drug metabolism in human liver microsomes assessed as O-deisopropylation; type: ADME, Microsome
[25] = biological target: T3, Tyrosine-protein kinase BTK (Mus musculus, UniProt P35991); experiment: Inhibition of BTK in DBA1 mouse whole blood assessed as reduction in BTK phosphorylation; type: tissue-based
[26] = biological target: T3, Tyrosine-protein kinase BTK; experiment: In vivo inhibition of BTK in TI-2 antigen/ NP-Ficoll-induced DBA1 mouse immunized model assessed as reduction in BTK phosphorylation administered orally twice daily for 10 days measured post last dose; type: functional, organism-based
Outline: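 Female DBA/1 mice, nine per arm, were immunized with 30 µg NP-Ficoll ip on day 0 and dosed PO twice daily for 10 days (1-50 mg/kg/dose) in 0.5% carboxymethylcellulose/0.1% Tween 80. On day 10, serum NP-specific IgM was measured by ELISA on NP-BSA plates (biotin anti-IgM, streptavidin-HRP, ABTS, 405 nm) and titer interpolated against a pooled positive serum standard, reported as reduction vs vehicle. Whole-blood pBTK was taken at pre-last dose and 1 and 4 h post final dose.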

[27] = Toxicity in Sprague-Dawley rat assessed as effect on food consumption measured up to 13 weeks; settings: in vivo, 2184 h
Outline: (§3)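 GLP toxicity studies lasting up to 13 weeks, run in Sprague-Dawley rats and cynomolgus monkeys.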

[28] = Toxicity in Sprague-Dawley rat assessed as effect on organ weight measured up to 13 weeks; settings: in vivo, 2184 h; outline: as §3
[29] = Toxicity in Sprague-Dawley rat assessed as effect on gross pathology measured up to 13 weeks; settings: in vivo, 2184 h; outline: as §3
[30] = Toxicity in cynomolgus monkey assessed as effect on clinical sign measured up to 13 weeks; design: species or system Macaca fascicularis; settings: in vivo, 2184 h; outline: as §3
[31] = Toxicity in cynomolgus monkey assessed as effect on food consumption measured up to 13 weeks; design: species or system Macaca fascicularis; settings: in vivo, 2184 h; outline: as §3
[32] = Toxicity in cynomolgus monkey assessed as effect on organ weight measured up to 13 weeks; design: species or system Macaca fascicularis; settings: in vivo, 2184 h; outline: as §3
[33] = Toxicity in cynomolgus monkey assessed as effect on gross pathology measured up to 13 weeks; design: species or system Macaca fascicularis; settings: in vivo, 2184 h; outline: as §3
[34] = Toxicity in cynomolgus monkey assessed as histopathological changes measured up to 13 weeks; design: species or system Macaca fascicularis; settings: in vivo, 2184 h; outline: as §3
[35] = Toxicity in cynomolgus monkey measured up to 13 weeks; design: species or system Macaca fascicularis; settings: in vivo; outline: as §3
[36] = Toxicity in cynomolgus monkey assessed as effect on cardiovascular system administered as single dose; design: species or system Macaca fascicularis; settings: in vivo
Outline: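 Single-dose cardiovascular safety study in cynomolgus monkeys.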

T2 sequence (P08684 whole entry): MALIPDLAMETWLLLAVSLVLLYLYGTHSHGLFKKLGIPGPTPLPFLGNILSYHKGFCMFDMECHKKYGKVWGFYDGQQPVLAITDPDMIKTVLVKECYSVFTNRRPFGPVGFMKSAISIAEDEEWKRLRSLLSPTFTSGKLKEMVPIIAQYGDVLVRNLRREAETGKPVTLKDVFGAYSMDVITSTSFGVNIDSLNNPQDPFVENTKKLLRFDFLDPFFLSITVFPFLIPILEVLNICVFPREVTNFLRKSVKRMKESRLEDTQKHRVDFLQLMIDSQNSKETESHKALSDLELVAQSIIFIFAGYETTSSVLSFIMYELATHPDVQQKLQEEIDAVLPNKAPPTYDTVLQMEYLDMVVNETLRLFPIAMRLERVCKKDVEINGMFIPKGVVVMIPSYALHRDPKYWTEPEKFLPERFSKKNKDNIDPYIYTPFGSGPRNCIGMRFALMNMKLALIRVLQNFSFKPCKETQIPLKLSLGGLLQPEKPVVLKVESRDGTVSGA
T3 sequence (P35991 whole entry): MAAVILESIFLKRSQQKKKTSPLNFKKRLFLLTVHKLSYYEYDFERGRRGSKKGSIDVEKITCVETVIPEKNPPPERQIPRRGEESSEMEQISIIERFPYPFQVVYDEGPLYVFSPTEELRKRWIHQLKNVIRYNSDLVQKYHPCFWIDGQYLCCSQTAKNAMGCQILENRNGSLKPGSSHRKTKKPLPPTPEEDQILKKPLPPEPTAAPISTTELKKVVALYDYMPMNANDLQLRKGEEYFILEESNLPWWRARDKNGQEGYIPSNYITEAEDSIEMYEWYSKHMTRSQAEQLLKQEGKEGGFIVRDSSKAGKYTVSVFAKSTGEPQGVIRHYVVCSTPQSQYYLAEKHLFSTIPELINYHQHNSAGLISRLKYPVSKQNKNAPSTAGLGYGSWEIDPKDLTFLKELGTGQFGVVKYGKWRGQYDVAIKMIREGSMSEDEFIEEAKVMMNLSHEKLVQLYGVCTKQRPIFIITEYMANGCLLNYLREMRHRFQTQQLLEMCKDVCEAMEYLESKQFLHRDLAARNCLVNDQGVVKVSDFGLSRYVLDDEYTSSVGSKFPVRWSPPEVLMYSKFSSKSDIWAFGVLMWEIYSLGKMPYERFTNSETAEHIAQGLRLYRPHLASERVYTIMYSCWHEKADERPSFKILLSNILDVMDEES
Chain of Cytochrome P450 2C19 (P33261 whole entry): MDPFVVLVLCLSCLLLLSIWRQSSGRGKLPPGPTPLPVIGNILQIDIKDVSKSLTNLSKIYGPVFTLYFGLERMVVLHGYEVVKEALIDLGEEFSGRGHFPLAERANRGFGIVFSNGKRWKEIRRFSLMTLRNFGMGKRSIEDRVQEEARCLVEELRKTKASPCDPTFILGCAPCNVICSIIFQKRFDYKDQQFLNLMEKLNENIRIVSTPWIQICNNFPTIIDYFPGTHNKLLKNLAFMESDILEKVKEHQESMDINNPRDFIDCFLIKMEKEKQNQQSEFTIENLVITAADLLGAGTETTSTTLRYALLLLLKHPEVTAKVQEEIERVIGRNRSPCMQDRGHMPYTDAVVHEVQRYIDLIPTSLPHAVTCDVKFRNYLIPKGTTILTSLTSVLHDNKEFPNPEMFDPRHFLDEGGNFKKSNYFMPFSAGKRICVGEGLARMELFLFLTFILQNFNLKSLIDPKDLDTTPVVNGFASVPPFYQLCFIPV

With `Cc1cc(-c2ccnc(Nc3cnn(C)c3)n2)ccc1CNC(=O)N1CC(OC(C)C)C1` the ED50 [1] was 4.4 mg/kg, the logD [2] was 2.32 and the solubility kinetic [3] was greater than 10 µg/mL. It also gave a fraction unbound at 2 µM [4] of 0.059, a half-life [5] of 1.2 h and a Vd [6] of 0.2 L/kg. It also gave an AUC [7] of 1940 ng·h/mL, a Cmax [8] of 652 ng/mL and a bioavailability [9] of 26%. The half-life [10] was 2.1 h, the Vd [11] was 1.2 L/kg and the clearance [12] was 11 mL/min/kg. It also gave a half-life [13] of 0.9 h, a Vd [14] of 0.7 L/kg and a CL [15] of 26%. It also gave a pIC50 (Cytochrome P450 1A2) of less than 4.60, a pIC50 (Cytochrome P450 2C19) of less than 4.60 and a pIC50 (Cytochrome P450 3A4 [16]) of less than 4.60. It also gave a pIC50 (Cytochrome P450 3A4 [17]) of less than 4.60, a pKi (Cytochrome P450 3A4 [18]) of 4.30 and a fraction unbound [19] of 0.0362. The fraction unbound [20] was 0.113, the Activity (Cytochrome P450 3A4 [21]) was “Not Active” and the remaining at 6 h [22] was greater than 95%. For the same compound, the remaining at 6 h [23] was greater than 95%, the Drug metabolism [24] was “Metabolite_Detected” and the pIC50 [25] was 6.77. For the same compound, the pIC50 [26] was 6.89, the Activity [27] was “Non-Toxic” and the Activity [28] was “Non-Toxic”. For the same compound, the Activity [29] was “Non-Toxic”, the Activity [30] was “Non-Toxic” and the Activity [31] was “Non-Toxic”. The Activity [32] was “Non-Toxic”, the Activity [33] was “Non-Toxic” and the Activity [34] was “Non-Toxic”. The NOAEL at 2184 h [35] was 100 mg/kg/day and the Activity [36] was “Non-Toxic”.
